Calls of active or inactive are those of the source. The rule behind the calls is not given here.

Series [1] in a line: Half-life in Sprague-Dawley rat at 10 mg/kg, po measured after 5 to 720 mins by LC-tandem mass spectrometry analysis. Format: ADME, organism-based. The note with it: in vivo. Put shortly: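 Male Sprague-Dawley rats (190-210 g), fasted 12 h, randomized into two groups: 1 mg/kg i.v. or 10 mg/kg p.o., both formulated in 10% DMSO/90% of 5% glucose water. Blood sampled at 2-720 min (i.v.) or 5-720 min (p.o.). Plasma protein-precipitated with methanol, caffeine internal standard, LC-MS/MS. Noncompartmental analysis; triplicate, ±SD.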

Series [2] relates to Mast/stem cell growth factor receptor Kit (Homo sapiens), P10721 [N822K]. As to the kind of experiment: Inhibition of TEL fused c-KIT N822K mutant (unknown origin) transfected in mouse BAF3 cells assessed as growth inhibition after 72 hrs by CCK8 assay. Format: cell-based. Put shortly: (§1)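 Tel-c-KIT-transformed BaF3 lines (IL-3 independent) kept in RPMI 1640 with 10% FBS, 2% L-glutamine and pen/strep. Cells at 1.5 to 5 × 10^4 cells/mL mixed with graded compound and incubated 72 h at 37 °C, 5% CO2. Viability by CCK-8 absorbance at 450 nm, normalized to DMSO. GI50 from dose–response fit.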
A general note: Formazan colour is commonly taken as a measure of viable cells.

Series [3] deals with Serine/threonine-protein kinase 25 (Homo sapiens, UniProt O00506). As to the kind of experiment: Binding affinity to wild-type human partial length STK25 (V14 to H295 residues) expressed in bacterial expression system assessed as enzyme remaining activity at 1 uM by Kinomescan assay relative to control. Put shortly:
(§2)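 KINOMEscan competition binding panel of 468 kinases and mutants, compound at 1 μM; binding reported as percent of control.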

Series [4] concerns Mast/stem cell growth factor receptor Kit (Homo sapiens), P10721 [UNDEFINED MUTATION]. The series is described as follows: Inhibition of c-KIT 560 to 578 deletion mutant in human GISTT1 cells assessed as reduction in ERK phosphorylation at T202/Y204 residue at 0.1 uM to 3 uM after 1 hr by Western blot analysis. Format: cell-based. Put shortly:
(§3)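 Serial compound dilutions applied for 1 h to GIST-T1, GIST-T1-T670I (CRISPR/Cas9 T670I knock-in, clone confirmed by Sanger sequencing) or GIST-5R cells in DMEM with 10% FBS. Cells then lysed and phospho-proteins detected by standard Western blotting.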
On the technique in general: In western blotting, separated proteins are transferred to a membrane and probed.

Series [5] relates to GISTT1. As to the kind of experiment: Antiproliferative activity against human GISTT1 cells harboring c-KIT 560 to 578 deletion mutant incubated for 72 hrs by CCK8 assay. It is filed as functional. The note with it: GISTT1, 72 h. Put shortly: (§4)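 Adherent GIST cells seeded at 1.5-5 × 10^4 cells/mL and left overnight at 37 °C, 5% CO2. Medium then replaced with medium holding serial compound dilutions; 72 h incubation. Viability by CCK-8, absorbance at 450 nm, normalized to DMSO control; GI50 from dose-response fit.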

For series [6], the system named is Mus musculus. The series is described as follows: Inhibition of c-KIT phosphorylation at Y719 residue in tumor of human GIST5R cells xenografted in nude mouse at 100 mg/kg, po administered as single dose and measured at 2 hrs. It is filed as functional, organism-based. Put shortly: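 Female nu/nu mice bearing subcutaneous GIST-5R xenografts (cells in Matrigel, right flank) given one oral gavage dose of 100 mg/kg in HKI suspension (0.5% methocellulose/0.4% Tween80 in ddH2O). Tumors collected over a 2 h time course; p-c-KIT, p-ERK and p-AKT assessed by Western blot; plasma drug levels monitored in parallel.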
For orientation: A xenograft is tissue or cells of one species grown in another, often human tumour cells in immunodeficient mice.

Series [7] deals with Mast/stem cell growth factor receptor Kit (Homo sapiens), P10721 [UNDEFINED MUTATION]. The series is described as follows: Inhibition of c-KIT 560 to 578 deletion/T670I double mutant in human GISTT1 cells assessed as reduction in c-KIT autophosphorylation at Y719 residue at 0.1 uM to 3 uM after 1 hr by Western blot analysis. Format: cell-based. Put shortly:
as §3

Series [8] deals with Mast/stem cell growth factor receptor Kit (Homo sapiens), P10721 [T670I]. As to the kind of experiment: Inhibition of TEL fused c-KIT T670I mutant (unknown origin) transfected in mouse BAF3 cells assessed as growth inhibition after 72 hrs by CCK8 assay. Format: cell-based. Put shortly: as §1
Series [9] concerns Mus musculus. The series is described as follows: Inhibition of c-KIT phosphorylation at Y703 residue in tumor of human GIST5R cells xenografted in nude mouse at 100 mg/kg, po administered as single dose and measured after 2 hrs. It is filed as functional, organism-based. Put shortly: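 Female nu/nu mice bearing subcutaneous GIST-5R tumors (cells in Matrigel, right flank) given one oral dose of 100 mg/kg in 0.5% methylcellulose/0.4% Tween80. Tumors collected over a 2 h time course. p-c-KIT, p-ERK and p-AKT measured alongside plasma drug levels.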

In series [10] the target is Mast/stem cell growth factor receptor Kit (Homo sapiens, UniProt P10721). The series is described as follows: Inhibition of TEL fused wild type c-KIT (unknown origin) transfected in mouse BaF3 cells assessed as reduction in phosphorylation at Y719 residue after 2 hrs by Western blot analysis. It is filed as cell-based.
Series [11] is described as follows: Antiproliferative activity against human GIST5R cells harboring c-KIT 560 to 578 deletion/T670I double mutant incubated for 72 hrs by CCK8 assay. It is filed as functional. Put shortly: as §4
Series [12] relates to Mast/stem cell growth factor receptor Kit (Homo sapiens), P10721 [UNDEFINED MUTATION]. As to the kind of experiment: Inhibition of c-KIT 560 to 578 deletion/T670I double mutant in human GIST5R cells assessed as reduction in S6 phosphorylation at S235/S236 residue at 0.1 uM to 3 uM after 1 hr by Western blot analysis. Format: cell-based. Put shortly: as §3
Series [13] in a line: Apparent volume of distribution in mouse at 10 mg/kg, po measured after 5 to 720 mins by LC-tandem mass spectrometry analysis. It is filed as ADME, organism-based. The note with it: in vivo. Put shortly:
(§5)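 Mice dosed 1 mg/kg i.v. or 10 mg/kg p.o.; plasma drug levels by LC-MS/MS, parameters by noncompartmental analysis; values not from triplicate testing.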

For series [14], the target named is Macrophage colony-stimulating factor 1 receptor (Homo sapiens, UniProt P07333). As to the kind of experiment: Binding affinity to wild-type human partial length CSF1R (I564 to S939 residues) expressed in bacterial expression system assessed as enzyme remaining activity at 1 uM by Kinomescan assay relative to control. Put shortly:
as §2

For series [15], the system named is GISTT1. As to the kind of experiment: Induction of apoptosis in human GISTT1 cells harboring c-KIT 560 to 578 deletion/T670I double mutant assessed as increase in cleaved caspase level after 24 hrs by Western blot analysis. Format: functional, cell-based.
Series [16] has as its target Casein kinase I isoform alpha (Homo sapiens, UniProt P48729). The series is described as follows: Inhibition of wild-type human partial length CSNK1A1 (M1 to L301 residues) expressed in mammalian expression system after 1 hr by Z-LYTE assay.
In series [17] the test system is Mast/stem cell growth factor receptor Kit (Homo sapiens), P10721 [UNDEFINED MUTATION]. As to the kind of experiment: Inhibition of c-KIT 560 to 578 deletion/T670I double mutant in human GIST5R cells assessed as reduction in AKT phosphorylation at S473 residue at 0.1 uM to 3 uM after 1 hr by Western blot analysis. It is filed as cell-based. Put shortly:
as §3

Series [18] has the same test system. As to the kind of experiment: Inhibition of c-KIT 560 to 578 deletion/T670I double mutant in human GIST5R cells assessed as reduction in c-KIT autophosphorylation at Y823 residue at 0.1 uM to 3 uM after 1 hr by Western blot analysis. Format: cell-based. Put shortly: as §3
Series [19] is described as follows: AUC (0 to infinity) in mouse at 10 mg/kg, po measured after 5 to 720 mins by LC-tandem mass spectrometry analysis. It is filed as ADME, organism-based. Set-up: dose 10 mg/kg, route oral, time infinity. The note with it: in vivo. Put shortly:
as §5

Series [20] can be described thus: AUC (0 to infinity) in mouse at 1 mg/kg, iv measured after 2 to 720 mins by LC-tandem mass spectrometry analysis. Format: ADME, organism-based. Details: dose 1 mg/kg, time infinity, route intravenous. To be noted: in vivo. Put shortly:
as §5

Mast/stem cell growth factor receptor Kit (Homo sapiens), P10721 [UNDEFINED MUTATION], sequence (P10721 whole entry, looked up, stated change not applied): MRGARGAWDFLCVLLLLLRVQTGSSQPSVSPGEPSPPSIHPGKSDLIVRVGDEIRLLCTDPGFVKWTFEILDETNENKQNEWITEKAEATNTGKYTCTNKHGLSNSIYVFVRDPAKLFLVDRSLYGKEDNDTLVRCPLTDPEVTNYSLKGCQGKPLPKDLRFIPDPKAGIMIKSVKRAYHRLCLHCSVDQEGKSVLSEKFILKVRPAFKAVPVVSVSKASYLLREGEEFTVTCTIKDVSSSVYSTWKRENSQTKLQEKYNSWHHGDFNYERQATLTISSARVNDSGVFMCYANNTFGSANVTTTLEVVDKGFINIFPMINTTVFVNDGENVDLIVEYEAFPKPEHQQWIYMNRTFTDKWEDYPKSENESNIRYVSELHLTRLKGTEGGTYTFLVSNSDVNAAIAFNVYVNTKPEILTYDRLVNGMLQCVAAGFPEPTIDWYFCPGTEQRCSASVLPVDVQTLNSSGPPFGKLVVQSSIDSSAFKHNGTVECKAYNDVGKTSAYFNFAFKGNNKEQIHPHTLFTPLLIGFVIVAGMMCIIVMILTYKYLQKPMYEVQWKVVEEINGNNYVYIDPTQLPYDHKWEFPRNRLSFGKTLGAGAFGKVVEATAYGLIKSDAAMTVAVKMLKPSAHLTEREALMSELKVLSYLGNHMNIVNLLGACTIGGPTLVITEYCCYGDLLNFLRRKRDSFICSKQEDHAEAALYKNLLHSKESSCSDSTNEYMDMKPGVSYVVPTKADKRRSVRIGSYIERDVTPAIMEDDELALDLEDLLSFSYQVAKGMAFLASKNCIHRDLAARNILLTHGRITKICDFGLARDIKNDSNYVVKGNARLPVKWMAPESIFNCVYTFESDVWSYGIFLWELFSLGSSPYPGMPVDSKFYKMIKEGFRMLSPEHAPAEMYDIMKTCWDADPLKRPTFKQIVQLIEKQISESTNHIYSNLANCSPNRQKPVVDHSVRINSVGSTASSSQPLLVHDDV
Mast/stem cell growth factor receptor Kit (Homo sapiens), P10721 [N822K], sequence (P10721 whole entry N822K, the tested form may be a part): as the sequence (P10721 whole entry, looked up, stated change not applied) above, with N822K counted along it
Serine/threonine-protein kinase 25, sequence (O00506 whole entry, looked up, the tested form may be a part): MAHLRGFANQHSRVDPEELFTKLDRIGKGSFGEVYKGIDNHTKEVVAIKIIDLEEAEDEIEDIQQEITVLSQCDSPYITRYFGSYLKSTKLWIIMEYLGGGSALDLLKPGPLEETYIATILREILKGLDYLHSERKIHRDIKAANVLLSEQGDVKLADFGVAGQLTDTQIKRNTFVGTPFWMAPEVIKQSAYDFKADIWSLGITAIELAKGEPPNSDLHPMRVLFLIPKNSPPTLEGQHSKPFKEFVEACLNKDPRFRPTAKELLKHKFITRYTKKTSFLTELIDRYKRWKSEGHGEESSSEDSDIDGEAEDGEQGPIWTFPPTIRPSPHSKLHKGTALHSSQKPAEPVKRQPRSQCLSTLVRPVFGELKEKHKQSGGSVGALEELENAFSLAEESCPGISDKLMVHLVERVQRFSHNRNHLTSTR
Macrophage colony-stimulating factor 1 receptor, sequence (P07333 whole entry, the tested form may be a part): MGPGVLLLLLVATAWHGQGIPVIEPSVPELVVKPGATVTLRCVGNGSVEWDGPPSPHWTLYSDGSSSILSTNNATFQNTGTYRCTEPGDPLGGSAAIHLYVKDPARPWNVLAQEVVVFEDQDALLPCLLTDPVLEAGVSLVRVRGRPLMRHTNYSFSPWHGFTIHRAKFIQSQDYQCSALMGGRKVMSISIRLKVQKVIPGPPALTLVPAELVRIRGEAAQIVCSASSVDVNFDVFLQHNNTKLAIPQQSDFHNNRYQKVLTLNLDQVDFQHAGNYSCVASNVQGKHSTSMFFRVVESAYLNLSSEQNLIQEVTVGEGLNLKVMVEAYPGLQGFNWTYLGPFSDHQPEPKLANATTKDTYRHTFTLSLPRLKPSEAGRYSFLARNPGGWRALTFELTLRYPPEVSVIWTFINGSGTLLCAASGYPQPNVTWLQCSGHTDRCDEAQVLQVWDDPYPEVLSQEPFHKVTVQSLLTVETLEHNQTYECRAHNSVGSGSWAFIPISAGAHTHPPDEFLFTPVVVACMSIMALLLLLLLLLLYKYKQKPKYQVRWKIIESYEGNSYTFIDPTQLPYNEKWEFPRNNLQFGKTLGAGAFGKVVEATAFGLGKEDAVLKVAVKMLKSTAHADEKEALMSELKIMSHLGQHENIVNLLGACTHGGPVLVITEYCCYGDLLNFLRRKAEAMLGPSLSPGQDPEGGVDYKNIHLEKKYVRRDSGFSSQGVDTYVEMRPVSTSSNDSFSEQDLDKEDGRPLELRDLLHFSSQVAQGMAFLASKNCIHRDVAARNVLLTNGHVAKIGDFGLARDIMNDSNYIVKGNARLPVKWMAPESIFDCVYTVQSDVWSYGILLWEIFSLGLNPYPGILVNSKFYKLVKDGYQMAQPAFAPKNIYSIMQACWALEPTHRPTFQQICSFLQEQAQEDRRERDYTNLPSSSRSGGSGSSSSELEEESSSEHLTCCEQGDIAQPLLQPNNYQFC
Mast/stem cell growth factor receptor Kit (Homo sapiens), P10721 [T670I], sequence (P10721 whole entry T670I, the tested form may be a part): as the sequence (P10721 whole entry, looked up, stated change not applied) above, with T670I counted along it
Mast/stem cell growth factor receptor Kit, sequence (P10721 whole entry, the tested form may be a part): as the sequence (P10721 whole entry, looked up, stated change not applied) above
Casein kinase I isoform alpha, sequence (P48729 whole entry, the tested form may be a part, canonical isoform): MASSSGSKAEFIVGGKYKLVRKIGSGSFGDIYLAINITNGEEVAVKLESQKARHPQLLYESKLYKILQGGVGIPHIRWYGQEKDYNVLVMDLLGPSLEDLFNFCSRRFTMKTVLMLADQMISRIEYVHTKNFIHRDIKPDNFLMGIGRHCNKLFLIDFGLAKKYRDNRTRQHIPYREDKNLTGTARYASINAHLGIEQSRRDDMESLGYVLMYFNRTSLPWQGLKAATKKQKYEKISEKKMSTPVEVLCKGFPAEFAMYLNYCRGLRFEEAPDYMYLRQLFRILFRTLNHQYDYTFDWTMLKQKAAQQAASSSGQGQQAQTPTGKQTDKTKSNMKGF

Broadly, the half-life is the time in which the quantity being followed falls by half. A lower half-life goes with fast loss. The GI50 is the concentration giving 50% growth inhibition. By EC50 is commonly meant the midpoint of the concentration-response curve. As a reminder, the IC50 is the midpoint of a concentration-inhibition curve. Read a high IC50 as lower potency. Broadly, the AUC(0-inf) is total exposure, with the tail of the curve extrapolated. The compound `O=C(CC(=O)Nc1ccc2c(/C=C/c3ccccn3)n[nH]c2c1)Nc1cccc(F)c1` had a half-life in series [1] of 4.9 h. The GI50 is 6060 nM in [2], 52 nM with GISTT1 [5], 44 nM in series [8] and 475 nM in [11]. Further, the Activity in series [3] is 0%; in [14], 0%; in the series on GISTT1 [15], “Dose-dependent effect”. For the same compound, the inhibition entry (in [4]; in the series with Mus musculus [6]; in [7]; in series [12]; in [17]; in series [18]) was “Active” each time. In addition, in the series on Mus musculus [9], the inhibition result is “inactive”. The EC50 in [10] is over 1000 nM. Besides, in series [13], the Vz was determined as 19 L/kg. Further, the IC50 in [16] was over 10000 nM. In addition, the AUC(0-inf) in [19] came out at 1480 ng·h/mL; in series [20], 901 ng·h/mL.
